Experiment [1] deals with Human immunodeficiency virus type 1 reverse transcriptase (Human immunodeficiency virus 1), Q72547 [P236L]. Put plainly: Inhibitory activity against HIV-1 reverse transcriptase (P236L) at 10 uM dose. The essentials: (§1)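 Recombinant HIV-1 RT homodimers (wild type or P236L mutant) were tested with compound at a single 10 µM concentration and reported as % inhibition. Reactions ran at 28 °C for 10 min and were stopped with 10% trichloroacetic acid. Acid-precipitated product was collected on glass fibre filters and counted for radioactivity.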

The target of experiment [2] is Human immunodeficiency virus type 1 reverse transcriptase (Human immunodeficiency virus 1) (UniProt Q72547). As to the kind of experiment: inhibitory activity against HIV-1 reverse transcriptase (wild type) at 10 uM dose. The essentials: as §1
The target is the same in experiment [3]. As to the kind of experiment: Inhibitory activity against HIV-1 reverse transcriptase (wild type) at 10 uM dose. The essentials: as §1
Experiment [4] concerns MT4. Put plainly: concentration of drug that inhibited p24 production by 90% in infected MT-4 cells against HIV-1-WT. The class given is functional. The following applies: Homo sapiens.
Experiment [5] deals with MT4. As to the kind of experiment: concentration of drug that inhibited p24 production by 90% in infected MT-4 cells against HIV-1MF-DLV. The class given is functional. The following applies: Homo sapiens.
In experiment [6] the target is Human immunodeficiency virus type 1 reverse transcriptase (Human immunodeficiency virus 1, UniProt Q72547, P236L). As to the kind of experiment: Inhibition of HIV-1 reverse transcriptase (P236L). The essentials:
(§2)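 HIV-1 RT homodimers (wild type or P236L) were assayed by radiolabel incorporation at 28 °C for 10 min and stopped with 10% trichloroacetic acid. Acid-insoluble product was filter-captured and counted. IC50 was derived from inhibition measured at eight drug concentrations.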

For experiment [7], the target named is Human immunodeficiency virus type 1 reverse transcriptase (Human immunodeficiency virus 1, UniProt Q72547). As to the kind of experiment: Inhibition of HIV-1 reverse transcriptase (wild type). The essentials:
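Wild-type HIV-1 RT homodimer run at 28 °C for 10 min. The reaction is stopped with 10% (v/v) trichloroacetic acid, and the acid-precipitated product is collected on glass fiber filters and counted for radioactivity. Compounds are screened as % inhibition at 10 µM, and IC50 values are determined from eight drug concentrations.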

Experiment [8] relates to Human immunodeficiency virus type 1 reverse transcriptase (Human immunodeficiency virus 1), Q72547 [P236L]. As to the kind of experiment: inhibitory activity against HIV-1 reverse transcriptase (P236L) at 10 uM dose (IC50 determined in 8 drug concentrations). The essentials:
as §2

Experiment [9] addresses Human immunodeficiency virus type 1 reverse transcriptase (Human immunodeficiency virus 1) (UniProt Q72547). As to the kind of experiment: inhibitory activity against HIV-1 reverse transcriptase (wild type) at 10 uM dose (IC50 determined in 8 drug concentrations). The essentials:
as §2

Molecules are shown by their SMILES.

As a reminder, the inhibition is the percentage by which the read-out fell short of the control. In the case of `Nc1ccnc(SCc2ccc3ccccc3c2)n1`, the figures for the inhibition in experiment [1] and in [2] were 71% and 50%, respectively.
Turning to `Clc1cc(NC2CCCCC2)nc(SCc2ccccc2)n1`, the inhibition in experiment [1] worked out at 6%; in [3], 26%.
On the same counts, the results for `Clc1cc(N2CCCCC2)nc(SCc2ccccc2)n1` are 47% and 47%.
As to `Clc1cc(Cl)nc(SCc2ccc3ccccc3c2)n1`, the inhibition is 23% in [1] and 0% in [3].
By IC90 is commonly meant the concentration at which the effect reaches the 90% level. For orientation: IC50 means the concentration at which inhibition is half-maximal. A low value points to inhibition by little substance. Turning to `CCN(CC)C(=O)/C=C/CSc1nc(N)cc(Cl)n1`, the IC90 in [4] came to 20 nM; in experiment [5], 110 nM. Further, the values for the IC50 in [6] and in experiment [7] were 50 nM and 60 nM, respectively. The inhibition was found to be 99% in experiment [8] and 98% in experiment [9].
With `Clc1cc(Cl)nc(SCc2ccccc2)n1`, the inhibition in experiment [1] worked out at 25%; in experiment [3], 19%.
As to `Nc1cc(Cl)nc(SC/C=C/c2ccccc2)n1`, the values for the IC90 in experiment [4] and in experiment [5] were 150 nM and 5050 nM, respectively. Also, the results for the inhibition in experiment [1] and in [3] were 98% and 96%, respectively. Besides, the IC50 was found to be 70 nM in experiment [6] and 190 nM in [7].
As to `Nc1cc(C(F)(F)F)nc(SCc2ccc3ccccc3c2)n1`, the inhibition in experiment [1] and in [3] was 94% each time. Besides, the IC50 came out at 430 nM in experiment [6] and 290 nM in [7].
As to `COC(=O)c1cccc(CSc2nc(N)cc(Cl)n2)c1`, the inhibition is 94% in [1] and 93% in experiment [3]. Further, the IC50 came to 230 nM in experiment [6] and 330 nM in [7].
`Nc1cc(Cl)nc(SCc2ccc3c(c2)OCO3)n1`: the inhibition came to 95% in [1] and 82% in experiment [3].
For `Nc1cc(Cl)nc(SCc2cccc3ccccc23)n1` the same measures were 96% and 89%.
For `OCCCNc1cc(Cl)nc(SCc2ccccc2)n1` the same measures were 3% and 17%.
Regarding `Nc1cc(Cl)nc(SCC(=O)O)n1`, the inhibition in experiment [1] and in experiment [3] was 0% each time.
Take `Nc1cc(Cl)nc(NCc2ccc3ccccc3c2)n1`: the inhibition in experiment [1] was 17%; in experiment [3] it was 9%.
For `CCCNc1cc(Cl)nc(SCc2ccccc2)n1` the same measures were 30% and 14%.
For `Nc1cc(Cl)nc(SCCc2ccccc2)n1` the same measures were 12% and 33%.
For `Nc1cc(Cl)nc(SCC2=Cc3ccccc3CC2)n1` the same measures were 87% and 71%.
For the compound `CCN(CC)C(=O)CSc1nc(N)cc(Cl)n1`, the inhibition in experiment [1] and in experiment [3] was 14% in each case.
In the case of `CCOC(=O)CCSc1nc(N)cc(Cl)n1`, the results for the inhibition in experiment [1] and in experiment [3] were 7% and 11%, respectively.
With `CN(C)C(=O)/C=C/CSc1nc(N)cc(Cl)n1`, the IC90 in experiment [4] amounted to 90 nM; in experiment [5], 740 nM. Also, the IC50 came out at 70 nM in experiment [6] and 200 nM in experiment [7]. For the same compound, the inhibition in [8] and in [9] was 99% throughout.
As for `Nc1cc(Cl)nc(SCc2ccc(-c3ccccc3)cc2)n1`, the inhibition came out at 20% in [1] and 8% in experiment [3].
Turning to `Nc1cc(Cl)nc(SCc2ccccc2)n1`, the results for the IC50 in experiment [6] and in [7] were 1470 nM and 6660 nM, respectively.
As for `Clc1ccnc(SCc2ccc3ccccc3c2)n1`, the results for the inhibition in [1] and in experiment [3] were 86% and 61%, respectively.
`Nc1cc(Cl)nc(CCc2ccc3ccccc3c2)n1` displayed an inhibition in [1] of 12%.
Consider `Nc1cc(O)nc(SCc2ccc3ccccc3c2)n1`, for which the inhibition in experiment [1] was determined as 4%; in [3], 10%.
In the case of `Cc1cccc(CSc2nc(N)cc(Cl)n2)c1`, the values for the IC90 in [4] and in experiment [5] were 110 nM and 1760 nM, respectively. In addition, the IC50 in experiment [6] is 50 nM; in [7], 280 nM. The inhibition in experiment [8] amounted to 98%; in experiment [9], 96%.
Consider `Clc1cc(N2CCCC2)nc(SCc2ccccc2)n1`, for which the inhibition in experiment [1] is 41%; in experiment [3] it was 35%.
For the compound `Nc1cc(Cl)nc(SCc2ccc(Cl)c(Cl)c2)n1`, the inhibition was 94% in [1] and 80% in experiment [3]. For the same compound, the IC50 in [6] is 62 nM; in experiment [7], 490 nM.
With `CC1(C)CCC(C)(C)c2cc(CSc3nc(N)cc(Cl)n3)ccc21`, the inhibition turned out to be 23% in experiment [1] and 7% in experiment [3].
For `CCCCCCCCCSc1nc(N)cc(Cl)n1` the same measures were 0% and 0%.
In the case of `COC(=O)c1ccc(CSc2nc(N)cc(Cl)n2)cc1`, the results for the inhibition in experiment [1] and in [3] were 15% and 6%, respectively.
For `Cc1cccc(COc2nc(N)cc(Cl)n2)c1` the same measures were 72% and 25%.
In turn, `Nc1cc(Cl)nc(SCc2cc(Cl)cc(Cl)c2)n1` gave an inhibition in experiment [1] of 65%.
For the compound `Cc1cc(N)nc(SCc2ccccc2)n1`, the inhibition was determined as 4% in experiment [1] and 0% in experiment [3].
As to `Nc1cc(Cl)nc(SCc2cccc(Br)c2)n1`, the IC90 in experiment [4] worked out at 350 nM; in experiment [5], 4520 nM. Further, the inhibition is 97% in [1] and 94% in experiment [3]. For the same compound, the figures for the IC50 in experiment [6] and in experiment [7] were 140 nM and 760 nM, respectively.
Consider `Nc1cc(Cl)nc(SCc2cc(Br)cc(Br)c2)n1`, for which the inhibition in experiment [1] worked out at 73%.
For `Nc1cc(Cl)nc([S+]([O-])Cc2ccc3ccccc3c2)n1` (stereo not given), the figures for the inhibition in experiment [1] and in [3] were 75% and 45%, respectively.
As to `N#Cc1cc(N)nc(SCc2ccc3ccccc3c2)n1`, the inhibition in experiment [1] was 93%; in [3], 84%.
`NNc1cc(Cl)nc(SCc2ccccc2)n1` registered an inhibition in experiment [1] of 31%.
For `Nc1cc(Cl)nc(OCc2ccccc2)n1`, the inhibition in [1] came to 44%; in experiment [3] it was 1%.
For `Nc1cc(Cl)nc(OCc2ccc3ccccc3c2)n1` the same measures were 80% and 63%.
On to `Nc1cc(Cl)nc(SCC2CCCCC2)n1`, for which the inhibition in experiment [1] turned out to be 13%; in experiment [3], 37%.
For `CCNC(=O)/C=C/CSc1nc(N)cc(Cl)n1`, the inhibition was determined as 55% in experiment [1] and 40% in experiment [3].
For `CC(C)(C)c1ccc(CSc2nc(N)cc(Cl)n2)cc1` the same measures were 56% and 37%.
For `Nc1cc(N2CCCC2)nc(SCc2ccccc2)n1` the same measures were 0% and 3%.
`CCOC(=O)c1cc(N)nc(SCc2ccc3ccccc3c2)n1`: the inhibition is 24% in experiment [1] and 17% in experiment [3].
`Nc1cc(Cl)nc(S(=O)(=O)Cc2cccc(Br)c2)n1` showed an inhibition in experiment [1] of 14%.
Regarding `Cc1ccc(CSc2nc(N)cc(Cl)n2)cc1`, the inhibition in [1] is 5%; in [3], 3%.
For `C/C=C/CSc1nc(N)cc(Cl)n1` the same measures were 47% and 5%.
With `Nc1cc(Cl)nc(SCC2=CCCc3ccccc32)n1`, the inhibition in experiment [1] was 88%; in experiment [3], 47%. Also, the IC50 in experiment [6] amounted to 600 nM; in experiment [7], 16000 nM.
With `Clc1cc(-c2ccccc2)nc(SCc2ccc3ccccc3c2)n1`, the inhibition in experiment [1] was determined as 5%.
For `Nc1cc(Cl)nc(SCc2cccc(Cl)c2)n1`, the inhibition in experiment [1] worked out at 65%.
Turning to `Cc1ccccc1CSc1nc(N)cc(Cl)n1`, the inhibition in experiment [1] was found to be 0%; in experiment [3] it was 2%.
Consider `COc1ccc(CSc2nc(N)cc(Cl)n2)cc1`, for which the inhibition was found to be 63% in experiment [1] and 25% in [3].
Take `Nc1cc(Cl)nc([S+]([O-])Cc2cccc(Br)c2)n1` (stereo not given): the inhibition in [1] amounted to 40%.
`Nc1cc(Cl)nc(SCc2ccc3ccccc3c2)n1`: the IC90 in experiment [4] came out at 220 nM; in [5] it was 2760 nM. The IC50 in experiment [6] came to 150 nM; in experiment [7], 460 nM. Further, the values for the inhibition in experiment [8] and in [9] were 96% and 87%, respectively.
On to `Nc1cc(Cl)nc(OCc2cccc3ccccc23)n1`, for which the inhibition in experiment [1] was determined as 67%; in [3], 2%.
For `CC(=O)Nc1cc(Cl)nc(SCc2ccc3ccccc3c2)n1` the same measures were 53% and 30%.
For `Clc1cc(-n2ccnc2)nc(SCc2ccc3ccccc3c2)n1` the same measures were 17% and 12%.
Regarding `Nc1cc(Cl)nc(SCc2cccc(F)c2)n1`, in experiment [1], the inhibition came out at 79%.
Same read-out and setting: the figure for `Nc1cc(Cl)nc(SCc2cccc(I)c2)n1` is 89%.
Consider `COC(=O)/C=C/CSc1nc(N)cc(Cl)n1`, for which the inhibition was 93% in experiment [1] and 78% in experiment [3]. Besides, the IC50 in [6] was 930 nM; in experiment [7] it was 5250 nM.
As to `Nc1cc(Cl)nc(SCc2cccc(C(F)(F)F)c2)n1`, the inhibition in experiment [1] was found to be 91%; in experiment [3], 80%.

The values are drawn from ChEMBL document CHEMBL1131117, “Pyrimidine thioethers: a novel class of HIV-1 reverse transcriptase inhibitors with activity against BHAP-resistant HIV” (J Med Chem, 1998).
